Data: ChEMBL document CHEMBL2034978, “Synthesis and evaluation of curcumin-related compounds for anticancer activity” (Eur J Med Chem, 2012)
Activity calls are given as the source filed them. No cut-off for these calls is given here.

Tests used:
[1] = tested on: PANC-1; test: Cytotoxicity against human PANC1 cells after 72 hrs by MTT assay; type: functional, cell-based; settings: PANC-1, 72 h
How it was run: (§1)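 Seeded at 0.2 × 10⁵ cells/ml, grown 24 h, then exposed 72 h to a range of concentrations (upper limit 30). MTT read-out: formazan dissolved in DMSO, absorbance at 540 nm, growth expressed as percent of DMSO-treated cells.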

[2] = tested on: PC-3; test: Cytotoxicity against human PC3 cells after 72 hrs by MTT assay; type: functional, cell-based; settings: PC-3, 72 h; how it was run: as §1
[3] = tested on: HT-29; test: Cytotoxicity against human HT-29 cells after 72 hrs by MTT assay; type: functional, cell-based; settings: HT-29, 72 h; how it was run: as §1
[4] = tested on: PANC-1; test: Ratio of curcumin IC50 to compound IC50 for human PANC1 cells; type: functional
How it was run: (§2)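 Curcumin served as positive control in each incubation, with its growth-inhibition data averaged across experiments.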

[5] = tested on: HT-29; test: Ratio of curcumin IC50 to compound IC50 for human HT-29 cells; type: functional; how it was run: as §2
[6] = tested on: PC-3; test: Ratio of curcumin IC50 to compound IC50 for human PC3 cells; type: functional; how it was run: as §2
[7] = tested on: PC-3; test: Induction of apoptosis in human PC3 cells at <1 uM after 96 hrs by morphology analysis; type: functional, cell-based
[8] = target: Mitogen-activated protein kinase; ERK1/ERK2 (Homo sapiens) (UniProt P27361+P28482); test: Inhibition of ERK1/2 phosphorylation in human PC3 cells at 0.5 uM after 24 hrs by Western blotting relative to beta-actin; type: cell-based; settings: PC-3
Mitogen-activated protein kinase; ERK1/ERK2 (Homo sapiens), sequence (P27361 whole entry, looked up): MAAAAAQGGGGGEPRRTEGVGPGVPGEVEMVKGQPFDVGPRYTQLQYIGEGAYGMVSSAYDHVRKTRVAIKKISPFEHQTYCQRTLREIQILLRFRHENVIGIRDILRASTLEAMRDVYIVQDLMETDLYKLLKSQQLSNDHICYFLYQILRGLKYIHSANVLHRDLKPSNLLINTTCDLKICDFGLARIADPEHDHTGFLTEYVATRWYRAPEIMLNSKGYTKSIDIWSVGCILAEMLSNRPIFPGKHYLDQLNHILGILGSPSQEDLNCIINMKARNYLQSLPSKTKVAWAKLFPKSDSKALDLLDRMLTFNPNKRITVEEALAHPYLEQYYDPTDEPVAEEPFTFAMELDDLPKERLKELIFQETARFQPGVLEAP
Mitogen-activated protein kinase; ERK1/ERK2 (Homo sapiens), sequence (P28482 whole entry, looked up): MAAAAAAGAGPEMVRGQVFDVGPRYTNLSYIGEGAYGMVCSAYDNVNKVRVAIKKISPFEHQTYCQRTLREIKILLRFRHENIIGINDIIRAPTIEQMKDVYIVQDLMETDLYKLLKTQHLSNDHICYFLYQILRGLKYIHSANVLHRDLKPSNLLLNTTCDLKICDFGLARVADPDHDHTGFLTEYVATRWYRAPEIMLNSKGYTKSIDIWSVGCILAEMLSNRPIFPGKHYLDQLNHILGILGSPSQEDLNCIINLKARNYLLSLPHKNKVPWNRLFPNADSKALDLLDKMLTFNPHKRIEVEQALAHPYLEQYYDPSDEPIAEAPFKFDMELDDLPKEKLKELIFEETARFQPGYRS
How it was run: (§3)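 PC-3 cells were seeded at 1 × 10⁵ cells/ml in 100 mm dishes, grown 24 h, then treated 24 h. Cells were lysed in Tris-HCl pH 7.4 buffer containing NaF, pyrophosphate, orthovanadate and Triton X-100, and lysates cleared at 12,000×g. Blots on PVDF were probed with anti-phospho-Akt or anti-phospho-Erk1/2, detected by ECL, quantified by optical density and normalized to β-actin.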

[9] = tested on: PC-3; test: Inhibition of Akt phosphorylation in human PC3 cells at 0.5 uM after 24 hrs by Western blotting relative to beta-actin; type: cell-based; how it was run: as §3

Compound: O=C1/C(=C/c2ccccn2)COC/C1=C\c1ccccn1
- IC50 [1]: 3.24 µM
- IC50 [2]: 1.88 µM
- IC50 [3]: 3.28 µM

Compound: O=C1/C(=C/c2ccc(F)cc2)CC/C1=C\c1ccc(F)cc1
- IC50 [1]: 19.7 µM
- IC50 [2]: 19 µM
- IC50 [3]: 14.4 µM

Compound: COc1cc(/C=C2\CCC/C(=C\c3cc(OC)c(O)c(OC)c3)C2=O)cc(OC)c1O
- IC50 [1]: 2.63 µM
- IC50 [2]: 4.14 µM
- IC50 [3]: 2.7 µM

Compound: COc1ccc(/C=C/C(=O)/C=C/c2ccc(OC)cc2)cc1
- IC50 [1]: 14 µM
- IC50 [2]: 11.2 µM
- IC50 [3]: 11.3 µM

Compound: O=C1/C(=C/c2ccncc2)CC/C1=C\c1ccncc1
- IC50 [1]: 7.88 µM
- IC50 [2]: 5.58 µM
- IC50 [3]: 7.58 µM

Compound: O=C1/C(=C/c2ccc(O)cc2)CC/C1=C\c1ccc(O)cc1
- IC50 [1]: > 30 µM
- IC50 [2]: 22.9 µM
- IC50 [3]: 21.4 µM

Compound: O=C1/C(=C/c2ccncc2)CCC/C1=C\c1ccncc1
- IC50 [1]: 2.18 µM
- IC50 [2]: 2.12 µM
- IC50 [3]: 2.35 µM

Compound: COc1cc(/C=C/C(=O)/C=C/c2cc(OC)c(O)c(OC)c2)cc(OC)c1O
- IC50 [1]: 2.23 µM
- IC50 [2]: 3.41 µM
- IC50 [3]: 2.24 µM

Compound: COc1ccc(/C=C2\CC/C(=C\c3ccc(OC)c(OC)c3)C2=O)cc1OC
- IC50 [1]: 13.7 µM
- IC50 [2]: 9.3 µM
- IC50 [3]: 13.5 µM

Compound: O=C(/C=C/c1ccc(F)cc1)/C=C/c1ccc(F)cc1
- IC50 [1]: 12.5 µM
- IC50 [3]: 9.35 µM

Compound: COc1cc(/C=C2\CC/C(=C\c3ccc(O)c(OC)c3)C2=O)ccc1O
- IC50 [1]: 15.5 µM
- IC50 [2]: 15.5 µM
- IC50 [3]: 9.7 µM

Compound: COc1ccc(/C=C2\CC/C(=C\c3ccc(OC)c(OC)c3OC)C2=O)c(OC)c1OC
- IC50 [1]: 22.7 µM
- IC50 [2]: 18.7 µM
- IC50 [3]: 19.8 µM

Compound: O=C1/C(=C/c2ccccn2)CSC/C1=C\c1ccccn1
- Ratio IC50 [4]: 21
- IC50 [1]: 0.7 µM
- Ratio IC50 [5]: 21
- Ratio IC50 [6]: 21
- Activity [7]: Active
- IC50 [2]: 0.52 µM
- IC50 [3]: 0.76 µM
- inhibition [8]: Active
- inhibition [9]: inactive

Compound: COc1cc(/C=C/C(=O)/C=C/c2ccc(O)c(OC)c2)ccc1O
- IC50 [1]: 4.62 µM
- IC50 [2]: 4.2 µM
- IC50 [3]: 2.94 µM

Compound: COc1ccc(/C=C2\CCC/C(=C\c3ccc(OC)cc3)C2=O)cc1
- IC50 [1]: 15.9 µM
- IC50 [2]: 12.3 µM
- IC50 [3]: 13.7 µM

Compound: COc1cc(/C=C2\CCC/C(=C\c3cc(OC)c(OC)c(OC)c3)C2=O)cc(OC)c1OC
- IC50 [1]: 9.66 µM
- IC50 [2]: 6.17 µM
- IC50 [3]: 4.23 µM

Compound: O=C1/C(=C/c2ccncc2)COC/C1=C\c1ccncc1
- IC50 [1]: 2.96 µM
- IC50 [2]: 1.83 µM
- IC50 [3]: 4.17 µM

Compound: O=C1/C(=C/c2ccccn2)CCC/C1=C\c1ccccn1
- IC50 [1]: 1.3 µM
- IC50 [2]: 1.28 µM
- IC50 [3]: 1.43 µM

Compound: O=C1/C(=C/c2ccsc2)CC/C1=C\c1ccsc1
- IC50 [1]: 27.9 µM
- IC50 [2]: 23 µM
- IC50 [3]: 19.7 µM

Compound: COc1ccc(C=C2CSCC(=Cc3ccc(OC)c(OC)c3OC)C2=O)c(OC)c1OC
- IC50 [1]: 4.71 µM
- IC50 [2]: 3.78 µM
- IC50 [3]: 2.89 µM

Compound: COc1ccc(/C=C/C(=O)/C=C/c2ccc(OC)c(OC)c2OC)c(OC)c1OC
- IC50 [1]: 9.22 µM
- IC50 [2]: 5.93 µM
- IC50 [3]: 5.09 µM

Compound: COc1cc(C=C2CSCC(=Cc3cc(OC)c(OC)c(OC)c3)C2=O)cc(OC)c1OC
- Ratio IC50 [4]: 34
- IC50 [1]: 0.7 µM
- Ratio IC50 [5]: 72
- Ratio IC50 [6]: 69
- Activity [7]: Active
- IC50 [2]: 0.28 µM
- IC50 [3]: 0.26 µM
- inhibition [8]: Active
- inhibition [9]: inactive

Compound: COc1cc(/C=C/C(=O)/C=C/c2cc(OC)c(OC)c(OC)c2)cc(OC)c1OC
- IC50 [1]: 3.38 µM
- IC50 [2]: 4.63 µM
- IC50 [3]: 1.68 µM

Compound: COc1cc(/C=C2\CC/C(=C\c3cc(OC)c(OC)c(OC)c3)C2=O)cc(OC)c1OC
- IC50 [1]: 18.8 µM
- IC50 [2]: 16.4 µM
- IC50 [3]: 12.7 µM

Compound: COc1ccc(/C=C2\CCC/C(=C\c3ccc(OC)c(OC)c3OC)C2=O)c(OC)c1OC
- IC50 [1]: 11.6 µM
- IC50 [2]: 8.22 µM
- IC50 [3]: 7.14 µM

Compound: O=C1/C(=C/c2ccsc2)COC/C1=C\c1ccsc1
- IC50 [1]: 10.8 µM
- IC50 [2]: 6.59 µM
- IC50 [3]: 8.94 µM

Compound: O=C1/C(=C/c2ccc(F)cc2)CCC/C1=C\c1ccc(F)cc1
- IC50 [1]: 10.4 µM
- IC50 [2]: 11.9 µM
- IC50 [3]: 7.56 µM

Compound: COc1ccc(/C=C2\COC/C(=C\c3ccc(OC)cc3)C2=O)cc1
- IC50 [1]: 7.63 µM
- IC50 [2]: 6.12 µM
- IC50 [3]: 6.05 µM

Compound: O=C1/C(=C/c2ccc(Cl)cc2)CC/C1=C\c1ccc(Cl)cc1
- IC50 [1]: 23.2 µM
- IC50 [2]: 25 µM
- IC50 [3]: 15.9 µM

Compound: O=C1/C(=C/c2ccc(Br)cc2)CNC/C1=C\c1ccc(Br)cc1
- IC50 [1]: 2.06 µM
- IC50 [2]: 1.95 µM
- IC50 [3]: 4.13 µM
